Test system: RAN translation of r(G4C2)^exp
Assay: RAN translation assay in HEK293T cells co-transfected with
Format: cell-based
Conditions: read-out: IC50 for inhibition of RAN translation, approximate values
How it was run: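 HEK293T cells in DMEM/10% FBS at ~80% confluency were co-transfected with (G4C2)66-no ATG-GFP and an mCherry control plasmid, reseeded, and dosed 2 h later. After 24 h with compound, cells were lysed in 100 mM potassium phosphate pH 7.8 with 0.2% Triton X-100. GFP (ex 485/20, em 528/20) and mCherry (ex 530/25, em 590/35) were read, and the untransfected-cell-background-corrected GFP/mCherry ratio was used.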

## Cc1c2ccnc(C(=O)NCCN(C)C)c2cc2c3cc(O)ccc3n(C)c12 [Compound 2]
  IC50: ~300 nM

Source: article PMC9860304 (Proceedings of the National Academy of Sciences of the …, 2022)
